Data as given in ChEMBL document CHEMBL1127319, “CNAD: a potent and specific inhibitor of alcohol dehydrogenase” (J Med Chem, 1994).

Assays:
[1] = biological target: Glutamate dehydrogenase 1, mitochondrial (Bos taurus, UniProt P00366); assay: Inhibition constant against mammalian glutamate dehydrogenase (GDH)
In short: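 Bovine liver GDH in 0.1 M sodium phosphate, pH 7.0, with 10 μM EDTA. NAD is the variable substrate. Rates are followed as the increase in A340 from NADH formation (ε 6.22 mM-1 cm-1). Ki is taken from Lineweaver-Burk plots by linear regression. At least duplicate runs.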

[2] = Apparent inhibition constant against mammalian malate dehydrogenase (MDH)
In short: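 LDH and MDH: 0.05 M Tris-HCl, pH 9.0. NAD is the variable substrate. Rates come from the rise in A340 as NADH forms (ε 6.22 mM-1 cm-1). Ki is estimated from Lineweaver-Burk plots by linear regression of slope and intercept. Assays run at least in duplicate.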

Sequence of Glutamate dehydrogenase 1, mitochondrial (P00366 whole entry): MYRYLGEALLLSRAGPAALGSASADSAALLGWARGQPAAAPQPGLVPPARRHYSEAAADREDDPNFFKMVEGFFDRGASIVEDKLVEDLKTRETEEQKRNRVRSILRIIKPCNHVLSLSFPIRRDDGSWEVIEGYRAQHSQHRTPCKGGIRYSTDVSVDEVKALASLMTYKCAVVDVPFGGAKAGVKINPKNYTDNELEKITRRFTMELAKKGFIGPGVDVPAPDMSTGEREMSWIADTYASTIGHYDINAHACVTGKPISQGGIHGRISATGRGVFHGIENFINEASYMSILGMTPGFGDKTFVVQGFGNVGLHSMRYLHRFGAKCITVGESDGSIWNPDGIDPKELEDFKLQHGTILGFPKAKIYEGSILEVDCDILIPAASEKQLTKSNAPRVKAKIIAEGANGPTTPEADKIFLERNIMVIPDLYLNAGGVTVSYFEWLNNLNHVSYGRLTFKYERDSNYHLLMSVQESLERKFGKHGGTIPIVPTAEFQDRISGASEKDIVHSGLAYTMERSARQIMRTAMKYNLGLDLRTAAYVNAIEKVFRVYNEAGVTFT

Ki [1] | Ki [2] | Structure (SMILES)
3.4 µM |  | NC(=O)C1=CN(C2OC(COP(=O)(O)OP(=O)(O)OC[C@H]3O[C@@H](n4cnc5c(N)ncnc54)[C@H](O)[C@@H]3O)[C@H](O)[C@@H]2O)C=CC1 (stereo partly drawn)
 | 410 µM | NC(=O)c1cncc([C@@H]2O[C@H](COP(=O)(O)OP(=O)(O)OC[C@H]3O[C@@H](n4cnc5c(N)ncnc54)[C@H](O)[C@@H]3O)[C@@H](O)[C@H]2O)c1
50 µM |  | NC(=O)c1cccc([C@@H]2O[C@H](COP(=O)(O)OP(=O)(O)OC[C@H]3O[C@@H](n4cnc5c(N)ncnc54)[C@H](O)[C@@H]3O)[C@@H](O)[C@H]2O)n1
